*1 amine or outer side, *2 acyl side, *3 side chain or, on linkers, in order; H or OH if unused. Where a SMILES comes first, the peptide text is derived from it. Bridges are numbered along the chain shown (N, C = ends). [ ]: non-standard residue; d: D form. The star is where a group is joined. 6FAM = O=C1OC2(c3ccc(O)cc3Oc3cc(O)ccc32)c2cc(C(=O)*)ccc21; X4 = O=C(CC1(S[*:2])CCCCC1)[*:1]; X1 = O=C([C@@H](O)CS[*:2])[*:1]; Orn = NCCC[C@H](N)C(=O)O; Mpa = O=C(O)CCS A value given as a limit tells only on which side of the number the result lay.

One test concerns the target T1, Vasopressin V1b receptor (Homo sapiens, UniProt P47901).
T1 sequence (P47901 whole entry): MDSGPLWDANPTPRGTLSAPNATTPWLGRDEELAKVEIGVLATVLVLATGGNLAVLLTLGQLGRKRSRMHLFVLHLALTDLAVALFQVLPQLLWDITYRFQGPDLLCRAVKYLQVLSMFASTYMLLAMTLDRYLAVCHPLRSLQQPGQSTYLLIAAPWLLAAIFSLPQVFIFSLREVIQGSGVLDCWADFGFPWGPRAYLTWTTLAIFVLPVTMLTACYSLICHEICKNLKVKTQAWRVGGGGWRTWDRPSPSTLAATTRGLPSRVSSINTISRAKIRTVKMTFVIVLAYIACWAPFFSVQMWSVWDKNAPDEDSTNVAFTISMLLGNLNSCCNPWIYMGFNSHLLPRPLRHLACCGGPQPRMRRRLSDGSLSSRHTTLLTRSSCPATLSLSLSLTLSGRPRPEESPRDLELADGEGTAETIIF
Put plainly: Binding affinity towards human Vasopressin V1b receptor. The method in brief: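 Competition binding on membranes from CHO cells stably expressing one human receptor, butyrate-treated (5 mM, overnight). Radioligands: OT, 200-250 pM [125I]OTA or 120-180 pM [125I]HO-LVA; V1a, 40-60 pM [125I]HO-LVA; V1b, 1-3 nM [3H]AVP. Competitor 1 pM-1 µM; nonspecific with 1 µM unlabeled ligand; 1 h, 30 °C. Ki by nonlinear least-squares, ≥3 experiments in triplicate.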

The target of a further test is T2, Oxytocin receptor (Homo sapiens, UniProt P30559).
T2 sequence (P30559 whole entry): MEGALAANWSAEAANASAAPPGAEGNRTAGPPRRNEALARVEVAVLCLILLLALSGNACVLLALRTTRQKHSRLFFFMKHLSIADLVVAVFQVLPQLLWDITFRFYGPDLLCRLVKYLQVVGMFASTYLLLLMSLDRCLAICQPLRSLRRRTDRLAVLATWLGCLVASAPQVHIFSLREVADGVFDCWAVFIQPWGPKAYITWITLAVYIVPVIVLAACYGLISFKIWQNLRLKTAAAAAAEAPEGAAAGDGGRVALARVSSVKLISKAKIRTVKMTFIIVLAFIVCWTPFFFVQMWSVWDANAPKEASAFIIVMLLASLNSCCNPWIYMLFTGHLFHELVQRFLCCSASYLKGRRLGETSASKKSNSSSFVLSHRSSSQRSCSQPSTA
Put plainly: Binding affinity for human oxytocin receptor.

Another test has as its target Vasopressin V1a receptor (Homo sapiens, UniProt P37288). The test can be described thus: Binding affinity for human Vasopressin V1a receptor.
In the next test the target is Vasopressin V2 receptor (Homo sapiens, UniProt P30518). The test can be described thus: Binding affinity towards human Vasopressin V2 receptor. The essentials: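 Human V2 receptor stably expressed in CHO cells, butyrate-treated (5 mM, overnight); membranes at 5-10 µg protein/assay competed against 1-3 nM [3H]AVP. Fluorescent ligand ranged 1 pM-1 µM; nonspecific binding defined with 1 µM unlabeled ligand. Incubation 1 h at 30 °C. Ki from nonlinear least-squares fit of two independent experiments, each run in triplicate.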
Chain of Vasopressin V2 receptor (P30518 whole entry): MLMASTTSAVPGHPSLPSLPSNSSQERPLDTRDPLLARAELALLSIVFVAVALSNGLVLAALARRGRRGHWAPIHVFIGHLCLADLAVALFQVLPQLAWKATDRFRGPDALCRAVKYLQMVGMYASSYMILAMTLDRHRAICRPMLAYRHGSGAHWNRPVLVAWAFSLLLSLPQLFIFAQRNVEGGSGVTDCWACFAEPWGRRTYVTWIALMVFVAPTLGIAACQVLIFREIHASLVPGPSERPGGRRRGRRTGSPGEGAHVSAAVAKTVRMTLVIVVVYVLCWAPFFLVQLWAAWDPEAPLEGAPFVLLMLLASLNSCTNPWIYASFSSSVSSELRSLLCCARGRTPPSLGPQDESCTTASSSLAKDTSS

Chain of Vasopressin V1a receptor (P37288 whole entry): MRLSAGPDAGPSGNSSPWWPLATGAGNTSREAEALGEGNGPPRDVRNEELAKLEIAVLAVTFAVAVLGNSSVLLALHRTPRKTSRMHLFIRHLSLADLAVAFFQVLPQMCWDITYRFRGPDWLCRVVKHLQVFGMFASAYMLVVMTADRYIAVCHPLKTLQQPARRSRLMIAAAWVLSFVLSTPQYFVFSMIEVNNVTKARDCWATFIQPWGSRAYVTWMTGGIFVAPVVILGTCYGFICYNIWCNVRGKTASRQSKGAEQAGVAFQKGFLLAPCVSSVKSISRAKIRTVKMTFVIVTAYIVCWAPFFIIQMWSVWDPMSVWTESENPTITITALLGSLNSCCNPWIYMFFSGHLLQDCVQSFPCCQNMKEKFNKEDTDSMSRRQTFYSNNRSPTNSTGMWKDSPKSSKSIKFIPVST

For the compound `CC[C@H](C)[C@@H]1NC(=O)[C@H](Cc2ccc(O)cc2)NC(=O)[C@@H](O)CSSC[C@@H](C(=O)N2CCC[C@H]2C(=O)N[C@@H](CCCNC(=O)c2ccc3c(c2)C2(OC3=O)c3ccc(O)cc3Oc3cc(O)ccc32)C(=O)NCC(N)=O)NC(=O)[C@H](CC(N)=O)NC(=O)[C@H](CCC(N)=O)NC1=O` (YIQNCP[Orn](6FAM)G-NH2; linker N-5 via X1), the values for the Ki at Vasopressin V1b receptor, on Oxytocin receptor and at Vasopressin V1a receptor were 126 nM, 0.18 nM and 12.2 nM, respectively.

Regarding `CC[C@H](C)[C@@H]1NC(=O)[C@H](Cc2ccc(O)cc2)NC(=O)CCSSC[C@@H](C(=O)N2CCC[C@H]2C(=O)N[C@@H](CCCCNC(=O)c2ccc3c(c2)C2(OC3=O)c3ccc(O)cc3Oc3cc(O)ccc32)C(=O)NCC(N)=O)NC(=O)[C@H](CC(N)=O)NC(=O)[C@H](CCC(N)=O)NC1=O` ([Mpa]YIQNCPK(6FAM)G-NH2; disulfide 1-6), the Ki (usually the equilibrium dissociation constant of an inhibitor or competing ligand from its target) was above 10000 nM on Vasopressin V2 receptor, 124 nM at Vasopressin V1b receptor, 0.29 nM on Oxytocin receptor and 57 nM on Vasopressin V1a receptor.

As to `CC[C@H](C)[C@@H]1NC(=O)[C@@H](Cc2ccc(O)cc2)NC(=O)CC2(CCCCC2)SSC[C@@H](C(=O)N2CCC[C@H]2C(=O)N[C@@H](CCCNC(=O)c2ccc3c(c2)C2(OC3=O)c3ccc(O)cc3Oc3cc(O)ccc32)C(=O)O)NC(=O)[C@H](CC(N)=O)NC(=O)[C@H]([C@@H](C)O)NC1=O`, the Ki at Vasopressin V2 receptor is above 10000 nM; at Vasopressin V1b receptor it was above 1000 nM; at Oxytocin receptor, 126 nM; at Vasopressin V1a receptor it was 656 nM.

Turning to `CC[C@H](C)[C@@H]1NC(=O)[C@H](Cc2ccc(OC)cc2)NC(=O)CC2(CCCCC2)SSC[C@@H](C(=O)N2CCC[C@H]2C(=O)N[C@@H](CCCN)C(=O)N[C@@H](Cc2ccc(O)cc2)C(N)=O)NC(=O)[C@H](CC(N)=O)NC(=O)[C@H]([C@@H](C)O)NC1=O` (Y(Me)ITNCP[Orn]Y-NH2; linker N-5 via X4), the Ki is 930 nM at Vasopressin V2 receptor, above 10000 nM at Vasopressin V1b receptor, 0.21 nM on Oxytocin receptor and 3.9 nM at Vasopressin V1a receptor.

For `CC[C@H](C)[C@@H]1NC(=O)[C@H](Cc2ccc(O)cc2)NC(=O)[C@@H](O)CSSC[C@@H](C(=O)N2CCC[C@H]2C(=O)N[C@@H](CCCCNC(=O)c2ccc3c(c2)C2(OC3=O)c3ccc(O)cc3Oc3cc(O)ccc32)C(=O)NCC(N)=O)NC(=O)[C@H](CC(N)=O)NC(=O)[C@H](CCC(N)=O)NC1=O` (YIQNCPK(6FAM)G-NH2; linker N-5 via X1), the inhibitory constant (Ki) on Vasopressin V1b receptor amounted to 66 nM; on Oxytocin receptor, 0.34 nM; at Vasopressin V1a receptor it was 13.7 nM.

For `CC[C@H](C)[C@@H]1NC(=O)[C@H](Cc2ccc(O)cc2)NC(=O)CCSSC[C@@H](C(=O)N2CCC[C@H]2C(=O)N[C@@H](CCCNC(=O)c2ccc3c(c2)C2(OC3=O)c3ccc(O)cc3Oc3cc(O)ccc32)C(=O)NCC(N)=O)NC(=O)[C@H](CC(N)=O)NC(=O)[C@H](CCC(N)=O)NC1=O` ([Mpa]YIQNCP[Orn](6FAM)G-NH2; disulfide 1-6), the inhibition constant Ki on Vasopressin V2 receptor was above 10000 nM; on Vasopressin V1b receptor it was 393 nM; on Oxytocin receptor, 0.25 nM; at Vasopressin V1a receptor it was 107 nM.

Source of the values: ChEMBL document CHEMBL1135468 (J Med Chem, 2002).
